core dimer inh = blocks dimerization of HCV core protein. TR-FRET GST/Flag-core106 dimerization, 1536-well. AID 1899. inhibition, % at 5 µM. hit rate 0.33% among 300,000;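 active = inhibition above the mean of all tested compounds plus 3 SD, set per screening campaign, cut at about 45% in these data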
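Assay system: Tagged HCV core106 pair (GST and Flag) | Buffer or medium: KF-containing HEPES buffer, pH 7.45, DTT, CHAPS, BSA | Also added: Eu donor and XL665 acceptor anti-tag antibodies | Dosing: One concentration, 5 µM, in 0.5% DMSO | Timing: 4 h at 22.5 °C | Technique: TR-FRET 671 and 617 nm emission | Repeats: Singlicate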
eIF4H FP inh = inhibitors of RNA binding by human eIF4H. Q15056. eIF4H fluorescence polarization binding assay. inhibition, % at 35 µM. hit rate 0.94% among 290,000;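 note: calls also rest on retests at 20 µM and on dose response follow-up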
MLLE-PAM2 inh = blocks PAM2 peptide binding to the PABP1 MLLE domain | P11940 | GST-MLLE / FITC-PAM2 fluorescence polarization | inhibition, % at 20 µM | hit rate 0.36% among 360,000; in the data active = inhibition above about 35%, passing the limit was not always enough;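 note: plate controls were DMSO wells with GST-MLLE for no effect and wells lacking GST-MLLE protein for full effect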
UBC9 SUMO inh = inhibitors of human SUMOylation (UBC9) | HTRF SUMOylation assay, SAE1/SAE2 + UBC9, in vitro | inhibition, % at 35 µM | hit rate 0.36% among 290,000 | P63279; in the data active = inhibition above about 50%, passing the limit was not always enough
PABP FP inh = blocks human PABP binding to poly(A) RNA | P11940 | fluorescence polarization | calls only at 35 µM | hit rate 1% among 290,000 | AID 2014;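 note: calls also rest on retests at 20 µM and on dose response follow-up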
eIF4E 4G PPI = eIF4E/eIF4G interaction inhibition in translation initiation; hit rate 0.37% among 220,000; TR-FRET eIF4E-eIF4GI(517-606) binding, 2 h; P63073+Q04637; inhibition, % at 21.7 µM;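 active = inhibition above about 30%, limit read from the data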;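 note: 0% = full FRET control wells and 100% = background wells lacking eIF4GI fragment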
Active calls of the source: *; i = inactive; ? = inconclusive; . = no result shown; + = active, no number; [ ] = remark or other dose. Compounds with a hit are over-represented: about 1.8% of the library has one in this group of screens. Unless noted, the rule behind the calls is not given here.

SMILES	core dimer inh	eIF4H FP inh	MLLE-PAM2 inh	UBC9 SUMO inh	PABP FP inh	eIF4E 4G PPI
Cc1onc(-c2ccccc2)c1C(=O)Nc1ccc(S(=O)(=O)N2CCOCC2)cc1	1	-5	-6	-5	i	.
CN(C(=O)COc1cc(=O)n(C)c2ccccc12)c1ccc(Cl)cc1	-3	1	-1	21	i	1
CCOc1cc(/C=N/n2cnnc2)ccc1OCC(=O)Nc1ccccc1OC	-1	-10	-1	-21	i	6
CC(c1ccccc1)C(OC(=O)c1cccc([N+](=O)[O-])c1C(=O)O)c1ccccc1 (stereo not drawn)	.	.	1	.	.	.
O=C(O)c1cccc(S(=O)(=O)Nc2ccc([N+](=O)[O-])cc2O)c1	1	-2	-6	-2	i	-4
C=CCn1c(SCC(=O)NCCO)nc2sc(C)c(C)c2c1=O	-6	-5	-18	5	i	-1
Fc1ccc(-c2nc3c(Cl)cc(C(F)(F)F)cn3c2Cl)cc1	1	?	43*	-3	i	-7
CCC1=NN2C(=N)/C(=C\c3cccn3-c3ccc(Cl)cc3)C(=O)N=C2S1	42	10	-9	17	i	1
CC1(C)C(=O)Nc2ccccc2N1C(=O)COc1cccnc1[N+](=O)[O-]	0	9	-2	-3	i	1
O=C1/C(=C/c2ccco2)Cc2ccccc21	-13	80*	-1	21	+	2
CC(C)c1ccc(N2C(=O)CC(Sc3ncccn3)C2=O)cc1 (stereo not drawn)	.	-14	39*	8	i	.
O=C(N/N=C/c1ccc2c(c1)OCO2)c1ccc2c(c1)OCCO2	-3	-8	1	23	i	7
COc1ccc2nc(/C(C#N)=C\c3ccc(Oc4ccc([N+](=O)[O-])cn4)cc3)[nH]c2c1	58*	84*	-82	20	+	5
COc1ccc(N2CCN(c3oc(-c4ccco4)nc3C#N)CC2)cc1	-7	100*	6	0	i	-2
O=C(c1ccccc1Cl)N1N=C(c2cccs2)CC1c1cccc(O)c1 (stereo not drawn)	0	-3	-5	6	i	.
CCn1c(C)nc2cc(C(=O)N/N=C/c3ccc(O)c(O)c3O)ccc21	.	?	25	68*	?	78*
O=C(NCC(=O)c1ccccc1)OCc1ccc([N+](=O)[O-])cc1	-2	10	-3	-6	i	.
Cc1cc(C(=O)OCC(=O)Nc2sc3c(c2C#N)CCC(C)C3)c2ccccc2n1 (stereo not drawn)	53*	34	-11	15	i	7
O=C1/C(=C\c2ccco2)CCC/C1=C\c1ccco1	32	86	-43	52*	i	14
COc1ccc(S(=O)(=O)N2CCC(C(=O)NCc3cccc(OC)c3)CC2)cc1	-9	-5	12	10	i	47*
Oc1ccc(CN2CCCc3ccccc32)c2cccnc12	-5	17	42*	-45	i	-2
O=c1[nH]c(CN2CCCCC2)ccc1O	.	.	45*	.	.	.
O=C(/C=C/c1cccc([N+](=O)[O-])c1)NC(=S)Nc1ccc(CN2CCOCC2)cc1	6	-7	40*	5	i	-3
CCCCSc1nc2c(cc1C#N)CCC2	3	-1	16	-6	i	5
O=c1cc2oc3cc(O)c(O)cc3c(-c3ccccc3[N+](=O)[O-])c-2cc1O	-29	50*	-11	?	+	.
SMILES	core dimer inh	eIF4H FP inh	MLLE-PAM2 inh	UBC9 SUMO inh	PABP FP inh	eIF4E 4G PPI
COc1ccc(C(N)=S)c(OC)c1	-16	-9	39*	-2	i	-1
COC(=O)C1=C(C)N(CCCC(=O)O)C(=O)NC1c1cc2c(cc1[N+](=O)[O-])OCO2 (stereo not drawn)	-5	96	-19	34	i	1
CCOC(=O)C1=C(C)N=c2s/c(=C\c3ccc(OCC(=O)O)cc3)c(=O)n2C1c1ccccc1 (stereo not drawn)	9	22	-69	23	i	.
Cc1cc(C)c2nc(N3C(=O)C(O)=C(C(=O)c4ccco4)C3c3ccco3)sc2c1 (stereo not drawn)	12	66*	4	12	i	.
CC(C)(C)c1ccc(C(=O)CC(Sc2ccc(Cl)cc2)C(=O)O)cc1 (stereo not drawn)	6	-12	46*	33	i	-3
CCN(CC(=O)Nc1c(F)cccc1F)C(=O)C1CCN(S(=O)(=O)c2ccc(C)cc2C)CC1	4	.	-11	.	.	.
CCCn1nnc(NC(=O)/C=C/c2ccco2)n1	2	-4	1	16	i	0
Cc1ccnc(NS(=O)(=O)c2ccc(NC(=O)Cc3cccs3)cc2)n1	28	60	-21	5	i	-3
